# Test results as given in ChEMBL document CHEMBL1154725, “Synthesis and antitumor evaluation of novel diarylsulfonylurea derivatives: molecular modeling applications” (2010).
# How the values were obtained:
# Format in all cases: functional
# EKVX = assay: Growth inhibition of human EKVX cells after 48 hrs
# Summary of the method: (§1)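 NCI in vitro human tumour cell line screen (about 60 lines, nine subpanels). Compounds dissolved in DMSO, diluted in phosphate-buffered saline (final DMSO under 1%), tested at five concentrations from 0.01 to 100, in duplicate wells. Cells at 6 × 10⁴ cells/mL, 37 °C, 5% CO₂, 48 h. GI50 (50% decrease in net growth) taken from log concentration versus % growth inhibition curves; subpanel values are subpanel mean-graph midpoints.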
# HCC 2998 = assay: Growth inhibition of human HCC2998 cells after 48 hrs; details: HCC 2998, 48 h; summary of the method: as §1
# UACC-257 = assay: Growth inhibition of human UACC257 cells after 48 hrs; details: UACC-257, 48 h; summary of the method: as §1
# MCF7 = assay: Growth inhibition of human MCF7 cells after 48 hrs; details: MCF7, 48 h; summary of the method: as §1
# Leukemia cell = assay: Growth inhibition of human Leukemia cells after 48 hrs; summary of the method: as §1
# NSCLC = assay: Growth inhibition of human NSCLC cell after 48 hrs; summary of the method: as §1
# [1] = Growth inhibition of human Colon cancer cells after 48 hrs; details: Cancer cell lines; summary of the method: as §1
# [2] = Growth inhibition of human CNS cancer cells after 48 hrs; details: Cancer cell lines; summary of the method: as §1
# Melanoma cell = assay: Growth inhibition of human Melanoma cells after 48 hrs; summary of the method: as §1
# [3] = Growth inhibition of human Ovarian cancer cells after 48 hrs; details: Cancer cell lines; summary of the method: as §1
# [4] = Growth inhibition of human Renal cancer cells after 48 hrs; details: Cancer cell lines; summary of the method: as §1
# [5] = Growth inhibition of human Prostate cancer cells after 48 hrs; details: Cancer cell lines; summary of the method: as §1
# [6] = Growth inhibition of human Breast cancer cells after 48 hrs; details: Cancer cell lines; summary of the method: as §1
# OVCAR-3 = assay: Growth inhibition of human OVCAR-3 cells after 48 hrs; details: OVCAR-3, 48 h; summary of the method: as §1
GI50 (HCC 2998) [µM],GI50 (MCF7) [µM],GI50 (Leukemia cell) [µM],GI50 (Melanoma cell) [µM],GI50 (OVCAR-3) [µM],SMILES,GI50 (EKVX) [µM],GI50 (UACC-257) [µM],GI50 (NSCLC) [µM],GI50 [1] [µM],GI50 [2] [µM],GI50 [3] [µM],GI50 [4] [µM],GI50 [5] [µM],GI50 [6] [µM]
2.9,8.3,30.6,4.2,> 100,O=C(Nc1sc2c(c1C(=O)NNc1ccc(Cl)cc1)CCCCC2)NS(=O)(=O)c1ccccc1,> 100,> 100,8.6,1.2,12,7.5,> 100,14.5,5.9
15.3,> 100,> 100,61.2,> 100,CN1CCN(C(=O)c2c(NC(=O)NS(=O)(=O)c3ccccc3)sc3c2CCCCC3)CC1,> 100,> 100,22.3,9.2,56.2,31.3,42.3,80.2,49.2
> 100,> 100,42.2,65.3,> 100,CCCNC(=O)c1c(NC(=O)NS(=O)(=O)c2ccccc2)sc2c1CCCCC2,6.2,> 100,54.2,85.3,72.5,76.5,80.3,90.2,70.3
19.5,> 100,42.2,26.2,> 100,O=c1[nH]c2sc3c(c2c(=O)n1S(=O)(=O)c1ccccc1)CCCCC3,3.8,> 100,9.3,20.5,81.3,34.2,50.2,34.2,22.5
6.3,> 100,18.6,32.3,15.2,O=C(Nc1sc2c(c1C(=O)NNc1ccccc1)CCCCC2)NS(=O)(=O)c1ccccc1,> 100,> 100,16,7,30.9,15.2,26.3,> 100,18.5
16.9,> 100,> 100,52.3,11.9,O=C(Nc1sc2c(c1C(=O)N1CCN(c3ccccc3)CC1)CCCCC2)NS(=O)(=O)c1ccccc1,> 100,> 100,36.2,11.5,55.8,36.2,65.2,60.3,58.2
,,> 100,76.7,,CCCCNC(=O)c1c(NC(=O)NS(=O)(=O)c2ccccc2)sc2c1CCCCC2,,,30.3,65.2,85.3,> 100,72.3,92.6,85.2
0.9,4.2,30.3,4.5,> 100,NNC(=O)c1c(NC(=O)NS(=O)(=O)c2ccccc2)sc2c1CCCCC2,> 100,2.8,10.5,3.5,> 100,1.5,> 100,15.8,4.5
1.6,> 100,> 100,31.3,14.8,O=C(Nc1sc2c(c1C(=O)NNc1ccc(Br)cc1)CCCCC2)NS(=O)(=O)c1ccccc1,> 100,> 100,11.5,1.6,25.5,10.2,11.5,> 100,5.3
